Experimental findings from ChEMBL document CHEMBL3734747, “Varioxiranols A-G and 19-O-Methyl-22-methoxypre-shamixanthone, PKS and Hybrid PKS-Derived Metabolites from a Sponge-Associated Emericella variecolor Fungus” (J Nat Prod, 2015) are described below.

The structures appear in SMILES notation. Active and inactive are the calls of the source. No cut-off for these calls is given here.

Data set [1] deals with HepG2. Put plainly: Inhibition of oleic acid-induced triglyceride level in human HepG2 cells at 10 uM. Format: functional, cell-based. Put shortly: (§1)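 HepG2 cells at 70–80% confluence exposed to 100 μM oleic acid in DMEM for 12 h, then compound at 10 μM plus 100 μM oleic acid for 6 h. Statin positive control. Intracellular total cholesterol and triglyceride measured with commercial kits. n = 3, experiment repeated in triplicate, mean ± SEM.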

For data set [2], the system named is HepG2. Put plainly: Cytotoxicity against human HepG2 cells upto 100 uM by MTT assay. The format is cell-based.
Data set [3] has as its system HepG2. Put plainly: Inhibition of oleic acid-induced lipid accumulation in human HepG2 cells at 10 uM by oil red O staining analysis. The format is functional, cell-based. Put shortly:
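HepG2 cells in DMEM with 10% FBS and penicillin/streptomycin, grown to 70–80% confluence, preloaded with 100 μM oleic acid for 12 h, then given compound at 10 μM in DMEM/100 μM oleic acid for another 6 h. Statin positive control and DMEM/oleic acid blank. Oil Red O staining read by spectrophotometry at 358 nm. n = 8, experiment repeated in triplicate, mean ± SEM.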

Data set [4] concerns HepG2. Put plainly: Inhibition of oleic acid-induced total cholesterol level in human HepG2 cells at 10 uM. The format is functional, cell-based. An outline of the steps: as §1
Data set [5] has as its system HepG2. Put plainly: Decrease in acetyl-CoA carboxylase mRNA level in human HepG2 cells by RT-PCR analysis. Format: functional, cell-based.
Data set [6] has as its system HepG2. Put plainly: Decrease in fatty acid synthase mRNA level in human HepG2 cells by RT-PCR analysis. The format is functional, cell-based.
Data set [7] has as its system HepG2. Put plainly: Decrease in SREBP-1c mRNA level in human HepG2 cells by RT-PCR analysis. Format: functional, cell-based.

On to `C/C=C/[C@H](O)[C@H](O)/C=C/c1cccc(OC)c1CO`, for which the inhibition entry in the data set with HepG2 [1] was “inactive”. Moreover, the Activity entry in the data set on HepG2 [2] is on record as “Non-toxic”. Besides, the inhibition result with HepG2 [3] was “Active”.

Consider `CCC[C@H](O)[C@H](O)/C=C/c1cccc(OC)c1CO`, for which the inhibition result with HepG2 [1] and with HepG2 [3] was “Active” each time. For the same molecule, the Activity result in the data set with HepG2 [2] is “Non-toxic”. In addition, the inhibition entry in the data set with HepG2 [4] is “inactive”.

As to `C=C(C)[C@H]1COc2c(C)cc(O)c(C(=O)c3c(O)ccc(CC=C(C)C)c3O)c2[C@@H]1O`, the inhibition entry in the data set with HepG2 [1], in the data set on HepG2 [5], with HepG2 [6], in the data set with HepG2 [7], in the data set on HepG2 [4] and in the data set on HepG2 [3] was “Active” each time. Moreover, the Activity result in the data set on HepG2 [2] is “Non-toxic”.
